Legend:
[1] = Cytotoxicity in HEK293 cells after 48 hrs by Cell-titer Glo reagent based assay; settings: human, read-out: LD50
In short: (§1)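 Cells (HEK293, HepG2 or BEAS2B) exposed to compounds at a range of concentrations for 48 h; viability read by Cell-Titer Glo luminescence. Normalized to DMSO (negative) and 3-dibutylamino-1-(4-hexyl-phenyl)-propan-1-one at 150 μM final in DMSO (positive).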

[2] = tested on: Liver; assay: Metabolic stability in human liver microsomes assessed as compound remaining at 10 uM after 1 hr by LC-MS/MS analysis; format: ADME, microsome
In short: (§2)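 Compound stability was measured in human or mouse liver microsomes as percent remaining after 1 h. Data came from two independent experiments, each run in triplicate.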

[3] = Half life in human liver microsomes at 10 uM by LC-MS/MS analysis; format: ADME, microsome
[4] = Cytotoxicity in human HepG2 cells after 48 hrs by Cell-titer Glo reagent based assay; settings: read-out: LD50; in short: as §1
[5] = Cytotoxicity in human BEAS2B cells after 48 hrs by Cell-titer Glo reagent based assay; parameters: species or system BEAS-2B; settings: read-out: LD50; in short: as §1
[6] = tested on: Liver; assay: Metabolic stability in mouse liver microsomes assessed as compound remaining at 10 uM after 1 hr by LC-MS/MS analysis; format: ADME, microsome; in short: as §2
[7] = (§3) Half life in mouse liver microsomes at 10 uM by LC-MS/MS analysis; format: ADME, microsome; settings: liver microsomes
[8] = tested on: Mus musculus; assay: Neurotoxicity in Swiss Webster mouse assessed as induction of senorimotor impairment at 40 mg/kg, ip administered 10 mins prior to testing and measured for 3 mins at 10 to 60 mins after drug administration by rotarod method; format: toxicity, organism-based; settings: in vivo
In short: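 Swiss Webster mice, pre-trained at 15 rpm until they held on for 3 min at three consecutive sessions, were given a single i.p. dose of 40 mg/kg in 10% DMSO/40% propylene glycol/50% PBS. Rotarod at 15 rpm for 3 min at 10, 30 and 60 min after dosing. Falls before 3 min scored as fail, with time of fall recorded. N = 10, mean ± SEM. Vehicle and diazepam 5 mg/kg i.p. controls. Mice rested 2–3 days between doses.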

[9] = tested on: Liver; assay: as §3; format: ADME, microsome; settings: microsomes, 10 µM
[10] = Solubility of the compound in PBS/1% DMSO at 10 uM; format: physicochemical; settings: buffer
In short: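 Solubility was judged at 10 μM in PBS containing 1% DMSO.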

[11] = Solubility of the compound in 50% PBS/40% propylene glycol/10% DMSO at 10 uM; format: physicochemical; settings: buffer

Structure (SMILES) | CC50 at 48 h [1] | Stability [2] | half-life at 10 µM [3] | CC50 at 48 h [4] | CC50 at 48 h [5] | Stability [6] | half-life at 10 µM [7] | Activity [8] | t1/2 [9] | solubility [10] | solubility [11]
COc1ccc2c(c1)C(=O)N1CCC[C@H]1c1c(C(=O)O)ncn1-2 | > 400 µM | 56.1% | 1.33 h | > 400 µM | > 400 µM | 52.9% | 1.22 h |  |  |  | 
[2H]C([2H])([2H])Oc1ccc2c(c1)C(=O)N1CCC[C@H]1c1c(C(=O)NCC)ncn1-2 | > 400 µM | 93.5% | 21.3 h | > 400 µM | > 400 µM | 94.8% | 4.55 h | Non-Toxic |  |  | 
[2H]C([2H])([2H])Oc1ccc2c(c1)C(=O)N1CCC[C@H]1c1c(C(=O)NC(C)(C)C)ncn1-2 | > 200 µM | 95.6% | 7.15 h | > 400 µM | > 400 µM | 9.4% |  | Toxic | 21.5 h |  | 
[2H]C([2H])([2H])Oc1ccc2c(c1)C(=O)N1CCC[C@H]1c1c(C(=O)OCC)ncn1-2 | > 400 µM | 92.8% | 14 h | > 400 µM | > 400 µM | 85.5% | 5.85 h |  |  |  | 
COc1ccc2c(c1)C(=O)N1CCC[C@H]1c1c(C(=O)NC3CC3)ncn1-2 | > 200 µM | 79.9% | 13.1 h | > 400 µM | > 400 µM | 91.3% |  |  | 0.222 h |  | 
[2H]C([2H])([2H])Oc1ccc2c(c1)C(=O)N1CCC[C@H]1c1c(C(=O)OC(C)(C)C)ncn1-2 | > 100 µM | 91.9% | 16.9 h | > 400 µM | > 200 µM | 17.6% | 0.428 h |  |  |  | 
CCSC(=O)c1ncn2c1[C@@H]1CCCN1C(=O)c1cc(OC)ccc1-2 | > 100 µM |  |  | > 100 µM | > 100 µM |  |  |  |  | Insoluble | Insoluble
[2H]C([2H])([2H])Oc1ccc2c(c1)C(=O)N1CCC[C@H]1c1c(C(=O)SCC)ncn1-2 | > 100 µM |  |  | > 100 µM | > 100 µM |  |  |  |  | Insoluble | Insoluble
CNC(=O)c1ncn2c1[C@@H]1CCCN1C(=O)c1cc(OC)ccc1-2 | > 100 µM | 93.8% | 16.3 h | > 400 µM | > 400 µM | 54.3% | 1.08 h | Toxic |  |  | 
[2H]C([2H])([2H])Oc1ccc2c(c1)C(=O)N1CCC[C@H]1c1c(C(=O)SC(C)(C)C)ncn1-2 | 16.8 µM |  |  | > 100 µM | > 100 µM |  |  |  |  | Insoluble | 
CC(C)(C)OC(=O)c1ncn2c1[C@@H]1CCCN1C(=O)c1cc(O)ccc1-2 | > 400 µM | 90.6% | 9.65 h | > 400 µM | > 400 µM | 46.6% | 0.96 h |  |  |  | 
CCNC(=O)c1ncn2c1[C@@H]1CCCN1C(=O)c1cc(OC)ccc1-2 | > 400 µM | 90.7% | 12.2 h | > 400 µM | > 400 µM | 50.1% |  |  | 4.72 h |  | 
COc1ccc2c(c1)C(=O)N1CCC[C@H]1c1c(C(=O)SC(C)(C)C)ncn1-2 | 18.8 µM |  |  | > 100 µM | > 100 µM |  |  |  |  | Insoluble | Insoluble

Reference: ChEMBL document CHEMBL3992505, “Optimization of substituted imidazobenzodiazepines as novel asthma treatments” (Eur J Med Chem, 2017)
